From ChEMBL document CHEMBL4043297, “Synthesis and Structure-Activity Relationships of the Novel Antimalarials 5-Pyridinyl-4(1 H)-Pyridones” (J Med Chem, 2018)

Key:
serum albumin = serum albumin (Homo sapiens, UniProt P02768); assay: Binding affinity to human serum albumin by HPLC method; type: ADME; conditions: read-out: PB (converted)
[1] = Clearance in CD1 mouse at 0.192 mg/kg, iv as bolus dose by LC-MS/MS method; type: ADME, organism-based; conditions: in vivo
Outline: (§1)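 Specific pathogen-free female CD1 (Hsd:ICR) mice, 8 to 10 weeks old. Each compound was given as an intravenous dose and an oral dose at the levels listed. Parameters reported: Vd, clearance, t1/2, Cmax, Tmax, AUC0-t, AUC∞ and %F.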

[2] = Tmax in CD1 mouse at 10.36 mg/kg administered via oral gavage by LC-MS/MS method; type: ADME, organism-based; conditions: in vivo
Outline: (§2)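 Specific pathogen-free female CD1 (Hsd:ICR) mice, 8–10 weeks old, housed in the institutional animal facility. Each compound was given intravenously at a low dose and orally at a higher dose. Vd, clearance, t1/2, Cmax, Tmax, AUC0-t, AUC∞ and %F were derived from plasma exposure after each route.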

Plasmodium falciparum = assay: Antimalarial activity against Plasmodium falciparum 3D7A infected in human RBC after 48 hrs by [3H]-hypoxanthine incorporation assay; type: functional
[3] = Volume of distribution in CD1 mouse at 0.192 mg/kg, iv as bolus dose by LC-MS/MS method; type: ADME, organism-based; conditions: in vivo; outline: as §2
[4] = Cmax in CD1 mouse at 10.36 mg/kg administered via oral gavage by LC-MS/MS method; type: ADME, organism-based; parameters: dose 10.36 mg/kg, route oral; conditions: in vivo; outline: as §1
[5] = Oral bioavailability in CD1 mouse at 10.36 mg/kg administered via gavage by LC-MS/MS method; type: ADME, organism-based; conditions: in vivo; outline: as §1
[6] = AUC (0 to t) in CD1 mouse at 10.36 mg/kg administered via oral gavage by LC-MS/MS method; type: ADME, organism-based; conditions: in vivo; outline: as §1
[7] = AUC (infinity) in CD1 mouse at 10.36 mg/kg administered via oral gavage by LC-MS/MS method; type: ADME, organism-based; parameters: dose 10.36 mg/kg, route oral, time infinity; conditions: in vivo; outline: as §1
[8] = Half life in CD1 mouse at 0.192 mg/kg, iv as bolus dose by LC-MS/MS method; type: ADME, organism-based; conditions: in vivo; outline: as §1
[9] = Volume of distribution in CD1 mouse at 0.17 mg/kg, iv as bolus dose by LC-MS/MS method; type: ADME, organism-based; conditions: in vivo; outline: as §2
[10] = Clearance in CD1 mouse at 0.17 mg/kg, iv as bolus dose by LC-MS/MS method; type: ADME, organism-based; conditions: in vivo; outline: as §1
[11] = Half life in CD1 mouse at 0.17 mg/kg, iv as bolus dose by LC-MS/MS method; type: ADME, organism-based; conditions: in vivo; outline: as §1
[12] = Tmax in CD1 mouse at 10.757 mg/kg administered via oral gavage by LC-MS/MS method; type: ADME, organism-based; conditions: in vivo; outline: as §2
[13] = AUC (infinity) in CD1 mouse at 10.757 mg/kg administered via oral gavage by LC-MS/MS method; type: ADME, organism-based; parameters: dose 10.757 mg/kg, route oral, time infinity; conditions: in vivo, 10.76 mg/kg; outline: as §1
[14] = AUC (0 to t) in CD1 mouse at 10.757 mg/kg administered via oral gavage by LC-MS/MS method; type: ADME, organism-based; conditions: in vivo; outline: as §1
[15] = Cmax in CD1 mouse at 10.757 mg/kg administered via oral gavage by LC-MS/MS method; type: ADME, organism-based; parameters: dose 10.757 mg/kg, route oral; conditions: in vivo, 10.76 mg/kg; outline: as §1
Plasmodium yoelii = assay: Schizontocidal activity against Plasmodium yoelii infected in CD1 mouse administered via oral gavage as qd for 4 days starting 1 hr post infection by YOYO-1 dye-based flow cytometric method; type: functional
Outline: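 Blood schizontocidal activity was tested in a modified 4-day suppressive test in mice infected with P. yoelii. Four oral doses were given by gavage over four days.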

[16] = Oral bioavailability in CD1 mouse at 10.757 mg/kg administered via gavage by LC-MS/MS method; type: ADME, organism-based; conditions: in vivo; outline: as §1
[17] = AUC (0 to t) in CD1 mouse at 8.3 mg/kg administered via oral gavage by LC-MS/MS method; type: ADME, organism-based; conditions: in vivo; outline: as §1
[18] = Oral bioavailability in CD1 mouse at 8.3 mg/kg administered via gavage by LC-MS/MS method; type: ADME, organism-based; conditions: in vivo; outline: as §2
[19] = Half life in CD1 mouse at […], iv as bolus dose by LC-MS/MS method; type: ADME, organism-based; conditions: in vivo
[20] = Cmax in CD1 mouse at 8.3 mg/kg administered via oral gavage by LC-MS/MS method; type: ADME, organism-based; parameters: dose 8.3 mg/kg, route oral; conditions: in vivo; outline: as §1
[21] = Clearance in CD1 mouse at […], iv as bolus dose by LC-MS/MS method; type: ADME, organism-based; conditions: in vivo
[22] = Volume of distribution in CD1 mouse at […], iv as bolus dose by LC-MS/MS method; type: ADME, organism-based; conditions: in vivo
[23] = Tmax in CD1 mouse at 8.3 mg/kg administered via oral gavage by LC-MS/MS method; type: ADME, organism-based; conditions: in vivo; outline: as §2
[24] = AUC (infinity) in CD1 mouse at 8.3 mg/kg administered via oral gavage by LC-MS/MS method; type: ADME, organism-based; parameters: dose 8.3 mg/kg, route oral, time infinity; conditions: in vivo; outline: as §1

Chain of serum albumin (P02768 whole entry): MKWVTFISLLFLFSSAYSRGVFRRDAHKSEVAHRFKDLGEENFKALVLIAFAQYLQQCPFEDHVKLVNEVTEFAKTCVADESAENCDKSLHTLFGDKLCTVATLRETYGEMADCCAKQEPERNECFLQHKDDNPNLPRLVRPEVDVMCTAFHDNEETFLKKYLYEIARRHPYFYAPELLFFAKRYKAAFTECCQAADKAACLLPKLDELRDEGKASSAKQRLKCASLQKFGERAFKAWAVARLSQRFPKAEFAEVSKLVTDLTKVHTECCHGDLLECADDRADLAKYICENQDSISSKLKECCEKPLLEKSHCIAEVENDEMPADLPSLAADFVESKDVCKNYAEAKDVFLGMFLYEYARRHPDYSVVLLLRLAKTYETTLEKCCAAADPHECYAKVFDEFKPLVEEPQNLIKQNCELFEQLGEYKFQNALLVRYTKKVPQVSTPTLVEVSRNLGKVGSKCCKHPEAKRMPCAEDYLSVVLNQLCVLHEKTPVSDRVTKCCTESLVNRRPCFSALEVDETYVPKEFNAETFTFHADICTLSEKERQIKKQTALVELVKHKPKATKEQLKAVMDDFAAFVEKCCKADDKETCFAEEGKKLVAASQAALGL

For `Cc1[nH]c(C)c(-c2ccc(-c3ccc(OC(F)(F)F)cc3)nc2)c(=O)c1Br`, the fraction unbound (serum albumin) was 0.04, the clearance [1] was 0.72 mL/min/kg and the Tmax [2] was 10 h. For the same molecule, the IC50 (Plasmodium falciparum) was 20 nM, the Vd [3] was 0.91 L/kg and the Cmax [4] was 4100 ng/mL. For the same molecule, the bioavailability [5] was 49.1%, the AUC(0-t) [6] was 109 µg·h/mL and the AUC(0-inf) [7] was 118 µg·h/mL. For the same molecule, the half-life [8] was 14.6 h.

With `Cc1[nH]c(C)c(-c2ccc(OCc3cc(F)cc(F)c3)nc2)c(=O)c1Cl` the IC50 (Plasmodium falciparum) was 80 nM.

With `Cc1[nH]c(C)c(-c2ccc(-c3ccc(OC(F)(F)F)cc3)nc2)c(=O)c1Cl` the Vd [9] was 0.85 L/kg, the fraction unbound (serum albumin) was 0.04 and the clearance [10] was 0.53 mL/min/kg. It also gave a half-life [11] of 18.7 h, a Tmax [12] of 10 h and an AUC(0-inf) [13] of 187 µg·h/mL. The IC50 (Plasmodium falciparum) was 20 nM, the AUC(0-t) [14] was 167 µg·h/mL and the Cmax [15] was 2290 ng/mL. It also gave an ED50 (Plasmodium yoelii) of 0.15 mg/kg and a bioavailability [16] of 54.9%.

In the case of `Cc1[nH]c(C)c(-c2ccc(-c3ccccc3F)nc2)c(=O)c1Cl`, the IC50 (Plasmodium falciparum) is reported as 49 nM.

With `Cc1[nH]c(C)c(-c2ccc(OCc3cc(F)cc(F)c3)nc2)c(=O)c1Br` the IC50 (Plasmodium falciparum) was 40 nM.

`Cc1[nH]c(C)c(-c2ccc(OCc3ccc(F)cc3)nc2)c(=O)c1Br` gave an IC50 (Plasmodium falciparum) of 10 nM.

In the case of `Cc1[nH]c(C)c(-c2ccc(-c3cccc(Cl)c3)nc2)c(=O)c1Cl`, the IC50 (Plasmodium falciparum) is reported as 116 nM.

With `Cc1[nH]c(C)c(-c2ccc(-c3ccc(C(F)(F)F)cc3C(F)(F)F)nc2)c(=O)c1Br` the IC50 (Plasmodium falciparum) was 6 nM.

In the case of `Cc1[nH]c(C)c(-c2ccc(OCc3cc(C(F)(F)F)cc(C(F)(F)F)c3)nc2)c(=O)c1Cl`, the IC50 (Plasmodium falciparum) is reported as 29 nM.

Molecule `Cc1[nH]c(C)c(-c2ccc(-c3ccc(Cl)cc3)nc2)c(=O)c1Br` has an IC50 (Plasmodium falciparum) of 110 nM.

`Cc1[nH]c(C)c(-c2ccc(OCc3ccccc3C(F)(F)F)nc2)c(=O)c1Br` showed an IC50 (Plasmodium falciparum) of 11 nM.

Molecule `Cc1[nH]c(C)c(-c2ccc(CCc3ccc(C(F)(F)F)cc3)nc2)c(=O)c1Cl` has an IC50 (Plasmodium falciparum) of 5 nM.

Work on `Cc1[nH]c(C)c(-c2ccc(OCc3cccc(C(F)(F)F)c3)nc2)c(=O)c1Br` yielded an IC50 (Plasmodium falciparum) of 4 nM.

With `Cc1[nH]c(C)c(-c2ccc(CCc3cccc(C(F)(F)F)c3)nc2)c(=O)c1Cl` the IC50 (Plasmodium falciparum) was 7 nM.

Work on `Cc1[nH]c(C)c(-c2ccc(OCc3ccc(OC(F)(F)F)cc3)nc2)c(=O)c1Br` yielded a fraction unbound (serum albumin) of 0.03 and an IC50 (Plasmodium falciparum) of 19 nM.

Molecule `Cc1[nH]c(C)c(-c2ccc(OCc3ccc(OC(F)(F)F)cc3)nc2)c(=O)c1Cl` has an AUC(0-t) [17] of 5.6 µg·h/mL, a fraction unbound (serum albumin) of 0.03 and a bioavailability [18] of 11%. The half-life [19] was 5.32 h, the Cmax [20] was 300 ng/mL and the clearance [21] was 2.74 mL/min/kg. The Vd [22] was 1.26 L/kg, the IC50 (Plasmodium falciparum) was 14 nM and the Tmax [23] was 6 h. It also gave an AUC(0-inf) [24] of 5.6 µg·h/mL and an ED50 (Plasmodium yoelii) of 16.3 mg/kg.

In the case of `Cc1[nH]c(C)c(-c2ccc(-c3cccc(C(F)(F)F)c3)nc2)c(=O)c1Br`, the IC50 (Plasmodium falciparum) is reported as 7 nM.

With `Cc1[nH]c(C)c(-c2ccc(-c3ccccc3Cl)nc2)c(=O)c1Br` the IC50 (Plasmodium falciparum) was 44 nM.

For `Cc1[nH]c(C)c(-c2ccc(-c3ccccc3Cl)nc2)c(=O)c1Cl`, the IC50 (Plasmodium falciparum) was 26 nM.

In the case of `Cc1[nH]c(C)c(-c2ccc(OCc3cc(C(F)(F)F)cc(C(F)(F)F)c3)nc2)c(=O)c1Br`, the IC50 (Plasmodium falciparum) is reported as 33 nM.

Molecule `Cc1[nH]c(C)c(-c2ccc(-c3ccc(C#N)cc3)nc2)c(=O)c1Br` has an IC50 (Plasmodium falciparum) of 329 nM.
